Measurements: ChEMBL document CHEMBL1821654, “Synthesis and biological evaluation of analogues of M6G” (2011)
The source made the active and inactive calls.

Legend:
Mus musculus [1] = experiment: Analgesic activity in Swiss mouse assessed as maximum possible tail flick latency at 1.25 mg/kg, sc; assay type: functional; conditions: route subcutaneous
Method in brief: (§1)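 Male Swiss mice, 12 per group, were given compound subcutaneously at doses between 1.25 and 30 mg/kg. Analgesia was measured by tail-flick with an 8 s cut-off to avoid tissue damage. Readings were taken several times from 20 to 120 min after dosing. Inhibition was expressed as percent maximum possible effect (%MPE) by the D'Amour–Smith method.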

Mus musculus [2] = experiment: Analgesic activity in Swiss mouse assessed as maximum possible tail flick latency at 1.25 mg/kg, sc upto 120 mins; assay type: functional, organism-based; parameters: dose 1.25 mg/kg; method in brief: as §1
Mus musculus [3] = experiment: Analgesic activity in Swiss mouse assessed as maximum possible tail flick latency at 10 mg/kg, po; assay type: functional
Method in brief: (§2)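 Compound was given […] to male Swiss mice, 12 per group. Analgesia was measured by tail-flick with an 8 s cut-off. Responsiveness was read several times from 20 to 120 min after dosing. Tail-flick inhibition was expressed as percent maximum possible effect (%MPE) by the D'Amour–Smith method.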

Mus musculus [4] = experiment: Analgesic activity in po dosed Swiss mouse assessed as thermal-stimulus induced tail flick latency; assay type: functional; method in brief: as §2
Mus musculus [5] = experiment: Analgesic activity in sc dosed Swiss mouse assessed as assessed as thermal-stimulus induced tail flick latency after 30 mins; conditions: 0.5 h
Mus musculus [6] = experiment: Analgesic activity in sc dosed Swiss mouse assessed as assessed as thermal-stimulus induced tail flick latency after 60 mins; assay type: functional; conditions: 1 h

SMILES | MPE (Mus musculus [1]) [%] | Activity (Mus musculus [2]) | also measured
CN1CC[C@]23c4c5ccc(O)c4O[C@H]2[C@@H](O[C@@H]2O[C@H](c4nnn[nH]4)[C@@H](O)[C@H](O)[C@H]2O)C=C[C@H]3[C@H]1C5.O=C(O)C(F)(F)F | 80 | Active | MPE (Mus musculus [3]): 78%; ED50 (Mus musculus [4]): 2.5 mg/kg
CN1CC[C@]23c4c5ccc(O)c4O[C@H]2[C@@H](O)C=C[C@H]3[C@H]1C5 [MORPHINE] | – | – | ED50 (Mus musculus [5]): 4.4 mg/kg
CN1CC[C@]23c4c5ccc(O)c4O[C@H]2[C@@H](O[C@@H]2O[C@H](C(=O)O)[C@@H](O)[C@H](O)[C@H]2O)C=C[C@H]3[C@H]1C5 [MORPHINE GLUCURONIDE] | – | – | ED50 (Mus musculus [6]): 2.7 mg/kg
Cc1nnc([C@H]2O[C@@H](O[C@H]3C=C[C@H]4[C@H]5Cc6ccc(O)c7c6[C@@]4(CCN5C)[C@H]3O7)[C@H](O)[C@@H](O)[C@@H]2O)o1.O=C(O)C(F)(F)F | 80 | Active | –
CN1CC[C@]23c4c5ccc(O)c4O[C@H]2[C@@H](O[C@@H]2O[C@H](c4nc6n(n4)CCC(O)N6)[C@@H](O)[C@H](O)[C@H]2O)C=C[C@H]3[C@H]1C5.O=C(O)C(F)(F)F (stereo not given in full) | 80 | Active | –
